Measured values: ChEMBL document CHEMBL2331279, “Rational design and synthesis of 4-substituted 2-pyridin-2-ylamides with inhibitory effects on SH2 domain-containing inositol 5'-phosphatase 2 (SHIP2)” (Eur J Med Chem, 2013)
Blank lines part the entries; values can stand above or below the compound they belong to. The source made the active and inactive calls. The rule behind the calls is not given here.

Key:
Mus musculus [1] = experiment: Toxicity in C57BL/6J mouse assessed as body weight at 300 mg/kg, po bid for 12 to 13 days measured on day 10 (reference value: 23.2 +/-0.4 gms); assay type: organism-based; parameters: dose 300 mg/kg, route oral; settings: in vivo
Mus musculus [2] = experiment: Decrease in PEPCK gene expression in db/db mouse liver at 300 mg/kg, po bid for 12 to 13 days by real time RT-PCR analysis; assay type: functional, organism-based; parameters: dose 300 mg/kg
Outline: (§1)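 db/db mice dosed orally twice daily with 300 mg/kg or vehicle for 12-13 days, then fasted overnight and liver removed. Gluconeogenic gene mRNA measured by SYBR-green real-time PCR and expressed as fold change versus vehicle. Mean ± SE, n=7-8; ANOVA with Bonferroni test.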

Mus musculus [3] = experiment: Antidiabetic activity in db/db mouse assessed as decrease in glucose area under curve at 300 mg/kg, po bid for 10 days by glucose tolerance test relative vehicle treated control; assay type: functional; settings: 240 h
Outline: (§2)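 Male mice, 8 weeks old, dosed orally twice daily with 300 mg/kg in 0.5% methylcellulose, or vehicle, for 13 days (C57BL/6J) or 10 days (db/db). After a 6 h fast, glucose 2 g/kg given ip. Tail-vein blood sampled at set times and plasma glucose measured by glucometer. AUC calculated. Mean ± SE, n=5-8; ANOVA with Bonferroni test versus vehicle.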

Mus musculus [4] = experiment: Antidiabetic activity in db/db mouse assessed as decrease in HOMA-R index of insulin resistance at 300 mg/kg, po bid for 12 to 13 days; assay type: functional, organism-based; parameters: dose 300 mg/kg
Mus musculus [5] = experiment: Antidiabetic activity in db/db mouse assessed as decrease in glucose intolerance at 300 mg/kg, po bid for 10 days by glucose tolerance test; assay type: functional, organism-based; parameters: dose 300 mg/kg; outline: as §2
Mus musculus [6] = experiment: Toxicity in db/db mouse assessed as liver weight at 300 mg/kg, po bid for 12 to 13 days measured on day 12 to 13 (reference value: 1.57 +/-0.04 gms); assay type: organism-based; parameters: dose 300 mg/kg, route oral; settings: in vivo
Mus musculus [7] = experiment: Toxicity in db/db mouse assessed as epididymal white adipose tissue weight at 300 mg/kg, po bid for 12 to 13 days measured on day 12 to 13 (reference value: 1.82 +/-0.1 gms); assay type: organism-based; parameters: dose 300 mg/kg, route oral; settings: in vivo
Mus musculus [8] = experiment: Toxicity in C57BL/6J mouse assessed as liver weight at 300 mg/kg, po bid for 12 to 13 days measured on day 15 (reference value: 0.74 +/-0.03 gms); assay type: organism-based; parameters: dose 300 mg/kg, route oral; settings: in vivo
Mus musculus [9] = experiment: Antidiabetic activity in db/db mouse assessed as fasting plasma glucose level at 300 mg/kg, po bid for 12 to 13 days measured on day 12 to 13 (reference value: 106 +/-6 mg/dl); assay type: functional
Mus musculus [10] = experiment: Decrease in glucose-6-phosphatase gene expression in db/db mouse liver at 300 mg/kg, po bid for 12 to 13 days by real time RT-PCR analysis; assay type: functional, organism-based; parameters: dose 300 mg/kg; outline: as §1
[11] = target: T1, Phosphatidylinositol 3,4,5-trisphosphate 5-phosphatase 2 (Mus musculus) (UniProt Q6P549); experiment: Inhibition of SHIP2 in TNF alpha-treated mouse 3T3L1 cells assessed as potentiation of insulin-stimulated Akt phosphorylation at Thr308 at 10 uM treated for 15 mins after TNF alpha challenge for 16 hrs and prior to insulin stimulation measured after 2 hrs by Western blot analysis relative to untreated control; assay type: cell-based; settings: 3T3-L1
T1 sequence (whole entry): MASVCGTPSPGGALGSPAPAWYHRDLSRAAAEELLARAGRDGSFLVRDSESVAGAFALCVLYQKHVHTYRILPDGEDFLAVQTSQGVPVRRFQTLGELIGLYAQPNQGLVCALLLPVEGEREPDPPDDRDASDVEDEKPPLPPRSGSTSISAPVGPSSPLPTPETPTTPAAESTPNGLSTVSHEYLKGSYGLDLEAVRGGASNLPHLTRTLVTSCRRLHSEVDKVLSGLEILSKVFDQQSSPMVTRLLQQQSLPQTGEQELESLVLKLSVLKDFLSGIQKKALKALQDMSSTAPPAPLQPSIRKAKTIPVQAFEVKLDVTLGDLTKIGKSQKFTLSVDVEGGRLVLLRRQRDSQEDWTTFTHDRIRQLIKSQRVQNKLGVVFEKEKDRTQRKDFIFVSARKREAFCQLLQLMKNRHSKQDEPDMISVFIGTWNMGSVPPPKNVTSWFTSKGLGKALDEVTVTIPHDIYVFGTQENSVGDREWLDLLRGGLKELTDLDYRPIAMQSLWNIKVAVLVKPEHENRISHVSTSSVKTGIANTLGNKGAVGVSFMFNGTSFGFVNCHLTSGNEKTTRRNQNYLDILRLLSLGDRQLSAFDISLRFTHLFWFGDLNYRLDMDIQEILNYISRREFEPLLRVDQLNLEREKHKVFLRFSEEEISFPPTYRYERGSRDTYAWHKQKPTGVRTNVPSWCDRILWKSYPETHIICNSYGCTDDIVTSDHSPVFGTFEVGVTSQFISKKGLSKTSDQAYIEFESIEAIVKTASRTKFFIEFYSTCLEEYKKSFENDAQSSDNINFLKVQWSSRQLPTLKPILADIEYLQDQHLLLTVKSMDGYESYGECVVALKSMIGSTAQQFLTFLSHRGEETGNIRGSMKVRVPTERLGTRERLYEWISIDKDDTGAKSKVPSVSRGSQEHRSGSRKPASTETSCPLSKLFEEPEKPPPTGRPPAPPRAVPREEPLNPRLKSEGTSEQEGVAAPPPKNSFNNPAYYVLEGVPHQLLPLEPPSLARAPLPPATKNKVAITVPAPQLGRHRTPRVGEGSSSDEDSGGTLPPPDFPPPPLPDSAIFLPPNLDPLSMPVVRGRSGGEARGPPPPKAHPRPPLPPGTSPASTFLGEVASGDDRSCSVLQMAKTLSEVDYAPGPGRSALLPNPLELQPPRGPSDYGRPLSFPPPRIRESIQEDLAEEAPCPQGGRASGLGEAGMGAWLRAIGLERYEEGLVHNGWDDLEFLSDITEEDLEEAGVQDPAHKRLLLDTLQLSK
Outline: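 3T3-L1 fibroblasts differentiated into adipocytes, then serum-starved 16 h with TNFα 20 ng/mL. Treated with compound 10 µM or 0.1% DMSO for 15 min, then stimulated with 17 nM insulin at 37 °C for 2 h. Cells lysed on ice at pH 7.5 and Thr308 phospho-Akt measured by western blot. Results given as fold change versus TNFα+insulin control. Mean ± SE.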

fold change (FC) [11]: 1.2
SMILES: C[C@H](NC(=O)c1sccc1OCc1ccc(Cl)cc1)c1ccccc1
Activity (Mus musculus [1]): 23 g
inhibition (Mus musculus [2]): Active
inhibition in vivo at 300 mg/kg (Mus musculus [3]): 14%
inhibition (Mus musculus [4]): Active
inhibition (Mus musculus [5]): Active
Activity (Mus musculus [6]): 1.8 g
Activity (Mus musculus [7]): 1.75 g
Activity (Mus musculus [8]): 0.73 g
Activity (Mus musculus [9]): 77 mg/dL
inhibition (Mus musculus [10]): Active

fold change (FC) [11]: 1.3
SMILES: O=C(Cc1c(F)cccc1F)Nc1cc(OCc2ccc(Cl)cc2)ccn1
Activity (Mus musculus [1]): 23.4 g
inhibition (Mus musculus [2]): Active
inhibition in vivo at 300 mg/kg (Mus musculus [3]): 16%
inhibition (Mus musculus [4]): Active
inhibition (Mus musculus [5]): Active
Activity (Mus musculus [6]): 1.67 g
Activity (Mus musculus [7]): 1.86 g
Activity (Mus musculus [8]): 0.86 g
Activity (Mus musculus [9]): 83 mg/dL
inhibition (Mus musculus [10]): Active
